# Assay results reported in publication PMC3068526 (Science (New York, N.Y.), 2010).
# Legend:
# cell viability = test: cell viability; format: cell-based; conditions: in the concentration range studied
# [1] = tested on: recombinant solubilized or microsomal GOAT; test: UV crosslinking of biotin-tagged benzoyl-phenylalanine analogs to GOAT; format: binding; conditions: competitor at 100 μM
# Summary of the method: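 Solubilized GOAT was UV-crosslinked with biotin-tagged benzophenylalanine-containing probe analogs (L5BP, F4BP) at 5 μM, with or without 100 μM unlabelled test compound as competitor. Cross-linked GOAT was detected on immunoblots with streptavidin, and loading was checked with anti-FLAG.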
# ghrelin knockout animals = test: intraperitoneal glucose challenge in ghrelin knockout animals; format: in vivo, mouse; conditions: compared to vehicle or to wt animals analyzed in parallel
# GHSR-1a receptor = GHSR-1a receptor antagonism; format: cell-based
# [2] = tested on: wild type (wt) C57BL6 animals; test: serum acyl and desacyl ghrelin levels in mice after intraperitoneal dosing; format: in vivo, mouse; conditions: 11 μmol/kg (40 mg/kg) intraperitoneal, wt C57BL6 mice on MCT diet
# Summary of the method: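 Wild-type C57BL6 mice on a medium-chain triglyceride diet were given a single IP dose of test compound at 11 μmol/kg (40 mg/kg), or the D4-Tat control or vehicle (n = 5). Serum acyl and desacyl ghrelin and percent acyl ghrelin were measured at 6, 12 and 24 h. Standard errors are reported.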
# human islet cells = test: insulin response of human islet cells to a glucose challenge; format: cell-based; conditions: human islet cells pre-treated with compound
# wt C57BL6 mice = test: body weight and QMR fat/lean mass in wt mice on MCT diet, one month treatment; format: in vivo, mouse; conditions: 11 μmol/kg IP every 24 h
# Summary of the method: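 Wild-type C57BL6 mice on a medium-chain triglyceride diet received test compound at 11 μmol/kg IP every 24 h for one month (n = 5) or vehicle (n = 6). Body mass was recorded daily, and fat and lean mass were determined by quantitative magnetic resonance. Standard errors are reported.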
# [3] = tested on: ghrelin knockout C57BL6 mice; test: body weight and adiposity in ghrelin knockout mice; format: in vivo, mouse
# UCP2 mRNA = test: QRT-PCR of islets and gastric fundus isolated from treated mice; format: in vivo, mouse
# wt mice [4] = test: weight gain in wt mice fed a high fat diet; format: in vivo, mouse
# [5] = tested on: serotonin N-acetyltransferase; test: in vitro inhibition of serotonin N-acetyltransferase; format: biochemical; conditions: at 10 μM
# p300 HAT = test: in vitro inhibition of acetyl-CoA utilizing enzyme p300 HAT; format: biochemical; conditions: at 10 μM
# [6] = tested on: recombinant microsomal GOAT; test: in vitro acyltransferase inhibition assay; format: biochemical; conditions: 100 nM compound, within 5 min (5 min reaction), radioactive assay
# PCAF HAT = test: in vitro inhibition of acetyl-CoA utilizing enzyme PCAF HAT; format: biochemical; conditions: at 10 μM
# wt mice [7] = test: blood chemistries and blood cell counts after one month of treatment; format: in vivo, mouse
# GOAT = molecular target: T1, GOAT (Homo sapiens, UniProt Q96T53); format: cell-based
# T1 sequence (Q96T53 1-435): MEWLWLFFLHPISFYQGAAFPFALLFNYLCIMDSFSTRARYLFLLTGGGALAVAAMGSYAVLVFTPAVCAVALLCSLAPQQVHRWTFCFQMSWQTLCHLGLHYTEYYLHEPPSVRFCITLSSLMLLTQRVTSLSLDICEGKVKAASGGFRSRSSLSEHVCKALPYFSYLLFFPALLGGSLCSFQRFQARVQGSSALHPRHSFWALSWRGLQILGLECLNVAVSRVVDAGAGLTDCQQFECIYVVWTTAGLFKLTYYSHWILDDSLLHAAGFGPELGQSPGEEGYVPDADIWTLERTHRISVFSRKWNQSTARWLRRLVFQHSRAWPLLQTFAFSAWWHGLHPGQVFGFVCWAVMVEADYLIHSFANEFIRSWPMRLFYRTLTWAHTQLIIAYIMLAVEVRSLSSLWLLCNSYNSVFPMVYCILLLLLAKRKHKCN
# Summary of the method: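 HeLa and HEK cells stably expressing GOAT and preproghrelin were grown in octanoic acid-supplemented medium. Acyl and desacyl ghrelin were measured after test compound exposure, either as a time course at 6 μM in HeLa cells or as a dose-response after 24 h incubation. IC50 was derived from the acyl ghrelin reduction.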
# [8] = ghrelin knockout mice on MCT diet, 11 μmol/kg, 1 mo
smiles,measurement,setting,value
CCCCCCC(SCCNC(=O)CCNC(=O)[C@H](O)C(C)(C)COP(=O)(O)OP(=O)(O)OC[C@H]1O[C@@H](n2cnc3c(N)ncnc32)[C@H](O)[C@@H]1OP(=O)(O)O)C(=O)NC[C@H](NC(=O)[C@H](CO)NC(=O)CN)C(=O)N[C@@H](Cc1ccccc1)C(=O)N[C@@H](CC(C)C)C(=O)N[C@@H](CO)C(=O)N1CCC[C@H]1C(=O)N[C@@H](CCC(=O)O)C(=O)N[C@@H](Cc1c[nH]cn1)C(=O)N[C@@H](CCC(N)=O)C(=O)NCCCCCC(=O)N[C@@H](Cc1ccc(O)cc1)C(=O)NCC(=O)N[C@@H](CCCNC(=N)N)C(=O)N[C@@H](CCCCN)C(=O)N[C@@H](CCCCN)C(=O)N[C@@H](CCCNC(=N)N)C(=O)N[C@@H](CCCNC(=N)N)C(=O)N[C@@H](CCC(N)=O)C(=O)N[C@@H](CCCNC(=N)N)C(=O)N[C@@H](CCCNC(=N)N)C(=O)N[C@@H](CCCNC(=N)N)C(N)=O (stereo partly shown) [GO-CoA-Tat],toxicity to cell viability,cell viability,non-toxic
same,blocking of cross-linking of F4BP/L5BP analogs to GOAT (competitor),[1],can be blocked by GO-CoA-Tat
same,effect in glucose challenge,ghrelin knockout animals,did not have a significant effect
same,antagonism of GHSR-1a receptor,GHSR-1a receptor,does not antagonize
same,serum levels of desacyl ghrelin,[2],no significant effect
same,time of maximum inhibition of serum acyl ghrelin after administration,[2],6 h
same,serum levels of acyl ghrelin,"[2]; n = 5, 6, 12 and 24 h",decreased serum levels of acyl ghrelin
same,insulin response to a glucose challenge,human islet cells,statistically significant increase in insulin response
same,weight gain,wt C57BL6 mice; n = 5 vs vehicle n = 6,prevented the significant weight gain
same,fat mass (QMR),wt C57BL6 mice; relative to controls,significantly lower fat mass
same,lean mass (QMR),wt C57BL6 mice; relative to controls,but not lean mass
same,fat mass (QMR),[3]; [8],did not significantly alter
same,lean mass (QMR),[3]; [8],did not significantly alter
same,weight,"[3]; ghrelin knockout mice on MCT diet, 11 μmol/kg, 1 mo, n = 5 vs vehicle n = 5",did not significantly alter
same,weight gain of treated ghrelin knockout mice versus treated age-matched wt mice,"[3]; separate long term study, one month of administration",gained more weight
same,effects on UCP2 mRNA in the gastric fundus,"UCP2 mRNA; gastric fundus from mice treated 24 h prior to isolation, n = 3",non-statistically significant effects
same,reduction in UCP2 mRNA in islets,"UCP2 mRNA; islets isolated from mice treated 24 h prior to isolation, compared to D4-tat treated mice, n = 3",20 fold
same,"levels of insulin, ghrelin, or GHSR mRNAs in islets","UCP2 mRNA; islets isolated from treated mice, compared to D4-tat treated mice",no change
same,fat mass,wt mice [4],relative reduction of fat mass
same,food intake,wt mice [4],no effect on food intake
same,lean mass,wt mice [4],without a change in lean mass
same,weight gain,wt mice [4],slowed weight gain
same,inhibition of serotonin N-acetyltransferase,[5],less than 15%
same,inhibition of p300 HAT,p300 HAT,less than 15%
same,GOAT inhibition,[6],Virtually complete GOAT inhibition
same,inhibition of PCAF HAT,PCAF HAT,less than 15%
same,IGF-1 levels,wt mice [7],lower IGF-1 levels
same,blood glucose,wt mice [7],lower blood glucose
same,generalized toxicity by blood chemistries and blood cell counts,wt mice [7],"no evidence of liver, renal, pancreas, or bone marrow toxicities"
same,inhibition of production of desacyl ghrelin,GOAT; GOAT/preproghrelin stably expressing HeLa and HEK cells,not desacyl ghrelin
same,exposure time needed for maximal inhibition of acyl ghrelin,"GOAT; preproghrelin/GOAT-transfected HeLa and HEK cells, 6 μM in HeLa time course",24 h
